Hits are enriched below; roughly 1.5% of the tested compounds scored in any of these assays.
NR1D1 modulator: modulators of human Rev-erb alpha DNA binding. P20393. Rev-erbα–FITC-DNA binding, fluorescence polarization, 90 min. activity, % at 10 µM. 0.79% of 370,000 active;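 active = activity above about 14%, limit read from the data; passing the limit was not always enough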;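 note: 0% = DMSO wells with 35 nM protein and 100% = DMSO wells with 750 nM protein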
aDG glyco act: alpha-DG glycosylation activation. Pro5-aDG cells, alpha-DG glycosylation AlphaScreen (IIH6); 0% Pro5, 100% B10-LARGE cell signal. activation, % at 10 µM. 0.22% of 360,000 active;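 active = activation of at least 8% versus controls, or a plate z-score of at least 8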;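 note: Pro5 are CHO cells carrying HIG-tagged alpha-DG that lacks glycosylation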
HNF4A DNA FP: change in binding of human HNF4 alpha to DNA. activity change, % at 10 µM. HNF4a-FITC DNA binding, fluorescence polarization, 1 h. P41235. AID 1224865. 0.3% of 360,000 active; in the data active = activity change above about 30%, passing the limit was not always enough
CSN deneddyl inh: inhibitors of human CSN-mediated cullin deneddylation. 0.38% of 360,000 active. Q92905. Purified CSN, SCF-Nedd8-OG deneddylation, fluorescence polarization. AID 651999. inhibition, % at 12.5 µM;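 active = pattern-corrected inhibition above about 35%, with an unprinted fluorescence ratio check between 0.5 and 1.5, limit read from the data, passing the limit was not always enough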;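 note: 0% = enzyme with substrate and 100% = substrate without enzyme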
Target sequence (Q92905 whole entry, looked up, one chain of several): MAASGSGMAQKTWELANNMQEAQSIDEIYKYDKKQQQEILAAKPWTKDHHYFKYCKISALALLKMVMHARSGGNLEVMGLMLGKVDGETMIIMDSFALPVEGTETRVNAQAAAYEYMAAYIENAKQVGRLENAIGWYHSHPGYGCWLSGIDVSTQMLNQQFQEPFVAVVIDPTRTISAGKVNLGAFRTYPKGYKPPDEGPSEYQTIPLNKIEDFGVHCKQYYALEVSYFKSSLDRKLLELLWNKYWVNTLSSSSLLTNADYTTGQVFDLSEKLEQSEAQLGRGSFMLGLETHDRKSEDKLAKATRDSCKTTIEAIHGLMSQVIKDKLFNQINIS
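Material: human Csn5 produced in HEK293T cells; Input: enzyme 0.24 nM; Reagent: SCFSkp2-Nedd8OG substrate at 10 nM final; Dosing: 12.5 µM compound; Incubation: 90 min reaction at room temperature; Detection: fluorescence polarization of the substrate; Evaluation: % inhibition of substrate cleavage by Csn5; Control set: substrate-only high control, full reaction low control.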
aDG conf: alpha-DG glycosylation activation, confirmation. shares compounds with aDG glyco act. Pro5-aDG cells, IIH6 AlphaLISA; scaled to LARGE-overexpressing B10 cells as 100%. activation, % at 10 µM (by protocol). 17% of 600 active. AID 651671;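 active = activation of at least 7% in one or more replicates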;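 note: cells exposed to compound for two days before detection; 0% = DMSO-treated Pro5 cells and 100% = DMSO-treated B10-LARGE cells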
Active calls of the source: *; . = no result shown.

SMILES	NR1D1 modulator	aDG glyco act	HNF4A DNA FP	CSN deneddyl inh	aDG conf
C[n+]1ccc(/C=C/c2ccc(Br)cc2)cc1	1	0	-2	1	.
Oc1cccc(C=NCc2ccccc2)c1	7	51*	-4	3	-1
COC(=O)Cn1c(=NC(=O)c2sc3ccccc3c2Cl)sc2cc(S(N)(=O)=O)ccc21	12	0	-2	-1	.
CC(=O)c1sc(NC(=O)COc2ccc([N+](=O)[O-])cc2)nc1C	7	0	0	6	.
O=C(NCCc1c[nH]c2ccccc12)OCc1cn(Cc2ccc(F)cc2F)nn1	-2	.	.	.	.
NC(=O)c1c(NC(=O)c2cccnc2)sc2c1CCCC2	-8	0	-2	-7	.
c1ccc(-c2nnc(CN3CCN(C(c4ccccc4)c4ccccc4)CC3)o2)cc1	5	6.8*	4	3	0
O=C(CNC(=O)c1cccc(F)c1)N/N=C/c1ccc([N+](=O)[O-])s1	1	11*	-5	-1	3
O=C(NN1C(=O)/C(=C/c2cccs2)SC1=S)c1ccccc1	.	0	1	3	.
Nc1nc(-c2ccccn2)nc(N)c1Cc1c(F)cccc1Cl	1	8.0*	0	0	0
O=C(Nc1cccc2ccccc12)c1ccc([N+](=O)[O-])s1	0	12*	-4	-1	5.7*
Nc1nc(Cl)cc(N2CCC(c3cc(-c4ccc(Cl)cc4Cl)n[nH]3)CC2)n1	6	11*	4	3	1
CC(C)c1nnc(NC(=O)c2ccc3c(c2)OCO3)s1	5	0	-1	-8	.
CC1(NC(=O)Nc2cc([N+](=O)[O-])ccc2O)CCS(=O)(=O)C1 (stereo not drawn)	5	6.9*	2	-2	0
Clc1cccc(Cc2c(-c3cccc(Br)c3)nc3ccc(Br)cn23)c1	20	0	12	7	.
O=C1c2cccc3cccc(c23)C(=O)N1OS(=O)(=O)c1ccc(Br)cc1	21	0	-2	5	.
COc1cc([N+](=O)[O-])ccc1NC(=O)NCC1CCN(Cc2ccc(Cl)cc2)CC1	0	3.3*	1	-2	1
O=C(NCC1CCCO1)C1CCN(C2CCN(C(=O)CC3CCCC3)CC2)CC1 (stereo not drawn)	-8	3.7*	-11	2	0
Cc1nc(NCCc2ccc(S(N)(=O)=O)cc2)c2c(C)c(C)sc2n1	0	8.2*	2	-4	2
O=C(Nc1cccc(NC(=O)c2cccc([N+](=O)[O-])c2)n1)c1cccc([N+](=O)[O-])c1	0	0	-1	3	.
COc1ccc(Oc2nc(-c3ccccn3)nc3ccccc23)cc1	0	2	-1	-2	.
COc1ccc(Nc2nc3cc(C)ccc3cc2C#N)cc1	12	0	-1	2	.
c1csc(Cn2nnnc2CN2CCN(c3nc4ccccc4s3)CC2)c1	-1	6.0*	2	0	2.8*
COc1ccc(CNC(=O)CCC(=O)c2ccc(C)cc2)cc1OC	-1	0	-1	1	.
CN1/C(=C\C(=O)c2ccco2)C(C)(C)c2ccccc21	0	4.3*	42*	34	0
SMILES	NR1D1 modulator	aDG glyco act	HNF4A DNA FP	CSN deneddyl inh	aDG conf
CS(=O)(=O)Nc1cccc(C2=NN(S(C)(=O)=O)C(c3ccccc3)C2)c1 (stereo not drawn)	5	0	24	8	.
C[C@@H](O)[C@H](N)C(=O)O	-1	.	.	.	.
COC(=O)[C@]12C[C@H](CC(=O)NCc3ccc(OC)c(OC)c3)C(=O)N(CCC3=CCCCC3)C1=C[C@H](C1CCCC1)O[C@@H]2C	0	.	.	.	.
COc1ccc(-n2c(=O)c3ccccc3n(Cc3ccccc3F)c2=O)cc1OC	-1	1.8*	3	1	-1
OCCN1CCN(c2ncnc3c2ncn3[C@H]2CN(Cc3ccc(-c4ccccc4)cc3)C[C@@H](CO)O2)CC1	-1	2	3	2	.
Cc1cncn1CCc1nc2c3ccccc3nc(SCC(=O)Nc3cccc(Cl)c3)n2n1	-1	8.7*	-1	3	5.3*
COc1cc(OC)c2c(N)c(C#N)c(C(F)(F)C(F)(F)F)nc2c1	3	0	-4	4	.
CCOc1ccc(S(=O)(=O)N2CCN(c3ccccc3OC)CC2)c2cccnc12	1	6.5*	-3	1	0
O=C1C2C(C(=O)N1/N=C/c1ccc([N+](=O)[O-])o1)C1C=CC2C12CC2 (stereo not drawn)	6	1	0	-4	.
COC(=O)c1cc2c(c3c4cc(F)ccc4n(S(=O)(=O)c4cccc(C)c4)c13)C(=O)N(Cc1ccc(C(F)(F)F)cc1)C2	0	.	.	.	.
COc1ccccc1C(=O)Nc1ccc2c(c1)CCCN2C(=O)c1ccccc1	-1	9.6*	4	-1	0
O=C(Nc1ccccc1F)c1ccc([N+](=O)[O-])s1	2	16*	1	-7	3.7*
Cc1ccc(S(=O)(=O)c2c(N)n(Cc3ccco3)c3nc4ccccc4nc23)cc1	6	17*	-12	-13	0
C#CCCCN([C@H](C(=O)OC)C(C)C)S(=O)(=O)c1ccccc1Br	-8	.	.	.	.
CN1CCN(c2ncnc3c2ncn3[C@H]2CN(Cc3ccc(-c4ccccc4)cc3)C[C@@H](CO)O2)CC1	-4	9.6*	1	-2	9.8*
Cc1ccc(CNC(=O)CN(C(=O)C2(C)CC(=O)N=C3C=CC=CN32)c2cccc(C)c2C)cc1 (stereo not drawn)	-3	2.6*	0	-5	1
Cc1ccc(NS(=O)(=O)c2ccc(C(=O)NC3CCN(Cc4ccccc4)CC3)cc2)cc1	2	13*	0	-3	4.8*
CC(CNC(=O)c1cc(COc2ccc3ncccc3c2)on1)c1ccccc1 (stereo not drawn)	-5	4.7*	2	-1	2
CCCC1CCC2(CC1)CCC2OC(=S)Nc1cccc(Cl)c1 (stereo not drawn)	6	.	.	.	.
CCC(C)Nc1nc(-c2c[nH]c3ccccc23)cs1 (stereo not drawn)	1	7.7*	17	3	6.9*
CC/C(=N\NC(=O)C1CCCC1)c1ccc(Br)cc1	-2	8.8*	2	1	-1
CN1CCN(S(=O)(=O)c2ccc(N(C)Cc3ccc(C(F)(F)F)cc3)c([N+](=O)[O-])c2)CC1	4	5.8*	-4	2	1
CCOC(=O)N1C(=O)C[C@](Sc2ccc(OC)cc2)(C(=O)N2CCN(C(C)=O)CC2)[C@H]1c1ccc(OC)cc1	-1	.	.	.	.
CCC(C(=O)NCc1ccco1)N(C(=O)CNS(=O)(=O)c1ccc(F)cc1)c1ccccc1F (stereo not drawn)	2	3.5*	0	2	-1
COC(=O)c1ccc(-n2c(C)cc(-c3csc(NC(=O)c4ccc(S(=O)(=O)N(C)C)cc4)n3)c2C)cc1	3	11*	3	14	0
CCOC(=O)[C@@]12CN(C(=O)OC(C)(C)C)CC=C1N(Cc1ccc(OC)cc1)C(=O)[C@H]2CC(=O)NCCCOC	2	.	.	.	.
CNc1nc(-c2c[nH]c3ccccc23)cs1	4	11*	6	11	7.9*
O=C(c1cc(COc2ccc3ncccc3c2)on1)N1CCC[C@H]1CO	-2	5.5*	1	1	0
CCCCc1c(-c2ccccc2OC)ncn1Cc1cccc(-c2ccccc2)c1	5	11*	-3	9	1
Cc1ccc(-c2nc3c(C)cc(Br)cn3c2Cc2ccccc2C(F)(F)F)cc1	20	.	.	.	.

Source: PubChem
